This series can be described thus: Toxicity liver stage against HepG2, at 10uM. The conditions noted are these: human, HepG2-A16-CD81EGFP cells; read-out: INHIBITION
The format is cell-based. Details: test concentration 10 uM, cell line HepG2-A16-CD81EGFP. The essentials: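 Uninfected HepG2-A16-CD81EGFP cells, 3 × 10^3 per well, 1536-well, plated on prespotted compound at 10 μM final, parasite-free screening media added to match infected plates; puromycin 10 μM positive, DMSO 0.5% negative; run in parallel with 48 h PbLuc assay at 37 °C, 5% CO2; viability by CellTiter-Glo luminescence, normalized to controls.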
For `O=C(CN1CCN(C(=O)c2ccccc2)CC1)Nc1ccc(Br)cn1`, the cytotoxicity at 10 µM is 14.1%.

Turning to `CCN1Cc2cc(F)ccc2N(CC(O)C(F)(F)F)CCC1=O` (configuration not stated), the cytotoxicity at 10 µM was -3.4%.

In the case of `CCOCC(=O)NCC(Cc1cccc(F)c1)n1cccc1` (configuration not stated), the cytotoxicity at 10 µM is -6.22%.

With `Cc1noc(CNC(=O)CN(C)c2nc3c(F)cccc3s2)n1`, the cytotoxicity at 10 µM is 3.76%.

Turning to `Cn1c(C(F)(F)F)nn(CCNC(=O)Nc2ccccc2F)c1=O`, the cytotoxicity at 10 µM is -2.59%.

Consider `O=C(C1CCC1)N1C[C@@H]2CN(c3ccccc3)C(=O)[C@@H]2C1`, for which the cytotoxicity at 10 µM stood at 1.05%.

On to `CN(c1ncc(C(=O)Nc2ccccc2)c(N)n1)C1CCCCC1`, for which the cytotoxicity at 10 µM is -6.21%.

As for `CCn1nc(C)c2c1cnn2CCNS(=O)(=O)Cc1ccccc1`, the cytotoxicity at 10 µM is 9.6%.

In the case of `COCCNc1ncc(-c2cc(C)no2)c(-c2ccco2)n1`, the cytotoxicity at 10 µM was found to be 13.4%.

In the case of `COc1ccc(CC2CN(Cc3cncn3C)CCO2)cc1` (configuration not stated), the cytotoxicity at 10 µM came out at 0.328%.

Regarding `O=C(O)COc1ccccc1CN1CCCC1c1cnccn1` (configuration not stated), the cytotoxicity at 10 µM amounted to 22%.

As to `O=C(CC1CCCCC1)N1CCC(c2ncc3c(n2)CCNC3)CC1`, the cytotoxicity at 10 µM was -8.21%.

With `Cn1cc(CN2CC[C@H](O)[C@@H](n3ccc(=O)[nH]c3=O)CC2)cn1`, the cytotoxicity at 10 µM was found to be 20.4%.

Consider `O=C(C1CC1)N1CCCC(c2nc(O)cc(-c3ccncc3)n2)C1` (configuration not stated), for which the cytotoxicity at 10 µM came out at 31.2%.

Regarding `Cc1noc2nc(C3CCN(Cc4ccccn4)CC3)cc(C(F)F)c12`, the cytotoxicity at 10 µM was -13%.

Consider `CCc1cc(O)nc(C2CCCN(Cc3ccncc3)C2)n1` (configuration not stated), for which the cytotoxicity at 10 µM was -7.05%.

As for `COCCn1cnc2c(F)cc(Br)cc2c1=O`, the cytotoxicity at 10 µM is -0.62%.

As to `Cc1c(Br)cccc1NC(=O)N(C)CCO`, the cytotoxicity at 10 µM is -24.5%.

Turning to `CNS(=O)(=O)CCCN1CCN(C(C#N)c2ccccc2)CC1` (configuration not stated), the cytotoxicity at 10 µM amounted to 7.7%.

For `COC(=O)CC1CCCCN1CC(=O)Nc1cc(F)ccc1F` (configuration not stated), the cytotoxicity at 10 µM was found to be 6.55%.

In the case of `CC(c1ccccc1)N(C)C(=O)CN1CCN(c2cnccn2)CC1` (configuration not stated), the cytotoxicity at 10 µM worked out at 3.96%.

Take `COc1cc2c(cc1CNC(=O)Cc1cc(C)on1)OC(C)C2` (configuration not stated): the cytotoxicity at 10 µM was 5.38%.

`Cc1nc(C)n(CC2CCCCN2CCCN2CCCC2=O)n1` (configuration not stated): the cytotoxicity at 10 µM was -2.35%.

As for `CC(C)C(=O)N1CCN(Cc2csc(-c3ccccn3)n2)CC1`, the cytotoxicity at 10 µM was -5.71%.

As for `Cc1nc(C)n(CC2CCCN(Cc3nc(-c4ccco4)no3)C2)n1` (configuration not stated), the cytotoxicity at 10 µM was -11.5%.

On to `CN(CCS(C)(=O)=O)C1CCCN(Cc2noc(C3CC3)n2)C1` (configuration not stated), for which the cytotoxicity at 10 µM turned out to be 14.6%.

With `CC(NCc1ccccn1)c1cc2c(cc1Br)OCCO2` (configuration not stated), the cytotoxicity at 10 µM came to 2.65%.

`CN(Cc1ccsc1)C(=O)Nc1ccc(=O)n(C)c1`: the cytotoxicity at 10 µM was 6.26%.

`Cc1nn(C(C)C)c(C)c1S(=O)(=O)Nc1ccc(C(=O)O)cc1`: the cytotoxicity at 10 µM was determined as 15.2%.

Take `O=C(NCCCF)Nc1ccc2nc(N3CCOCC3)oc2c1`: the cytotoxicity at 10 µM came to 2.77%.

`CC(C)(C)c1nc(CC(=O)NC2CCN(C3CC3)C2)cs1` (configuration not stated): the cytotoxicity at 10 µM is -9.25%.

As to `O=C(Nc1cc(CSCCO)ccn1)c1cc2ccccc2[nH]1`, the cytotoxicity at 10 µM is 17.3%.

Consider `CCC(Nc1nnnn1-c1ccccc1)C(=O)NC1CCSCC1` (configuration not stated), for which the cytotoxicity at 10 µM is -16%.

For the compound `CCc1nn(C)c2[nH]nc(NC(=O)c3cccnc3OCC(C)C)c12`, the cytotoxicity at 10 µM amounted to 3.94%.

For `Cc1cc(C(=O)NC2(c3ccc(Br)cc3)CC2)n(C)n1`, the cytotoxicity at 10 µM came out at 56.7%.

Turning to `COc1ccc(C2CCCCCN2Cc2nnc(C)o2)cc1` (configuration not stated), the cytotoxicity at 10 µM was -7.12%.

Turning to `Cc1nc(C)c(CC(=O)N2CCC(Oc3ccccc3)CC2)c(=O)[nH]1`, the cytotoxicity at 10 µM was found to be 1.98%.

Regarding `CN(Cc1cccs1)C(=O)CN(C)C1CCc2ccccc21` (configuration not stated), the cytotoxicity at 10 µM came to 10.1%.

Turning to `CCNC(=O)N1CCc2ccc(NC(=O)NCc3ccsc3)cc21`, the cytotoxicity at 10 µM is -11.8%.

For `O=S(=O)(NCC1CCN(CCN2CCOCC2)C1)c1ccccc1F` (configuration not stated), the cytotoxicity at 10 µM is -57.9%.

Take `Cn1c(=O)[nH]c(=O)c2cc(C(=O)N3CCCC3C3CCCC3)cnc21` (configuration not stated): the cytotoxicity at 10 µM amounted to 14%.

On to `CCSc1cncc(N2CCC(C(=O)Nc3ccccn3)CC2)n1`, for which the cytotoxicity at 10 µM was determined as 26.3%.

Take `NC(=O)c1ccc(N2CCCCC2)c(NC(=O)c2cncc(Br)c2)c1`: the cytotoxicity at 10 µM was -9.41%.

For the compound `CCCN1CCC(NC(=O)c2ccc(F)cc2I)CC1`, the cytotoxicity at 10 µM is -11.8%.

`O=C(c1c2c(N3CCCC3)ncnc2n2ccccc12)N1CCCC1`: the cytotoxicity at 10 µM was -70.7%.

Consider `CC1c2ncc(COCC3CCOCC3)n2CCN1C(=O)c1ccco1` (configuration not stated), for which the cytotoxicity at 10 µM is -0.882%.

As for `Cc1ncc(-c2ccnc(N[C@@H](C)CO)n2)c(C2CCCCC2)n1`, the cytotoxicity at 10 µM is -20.7%.

For the compound `CCN1CCCC(C)(C(=O)NCc2nccn2Cc2ccccc2)C1` (configuration not stated), the cytotoxicity at 10 µM turned out to be 4.69%.

On to `O=C(c1cnc(C2CC2)nc1)N1CCC(N2CCC(O)CC2)CC1`, for which the cytotoxicity at 10 µM was 2.33%.

With `Cc1nn(C)cc1-c1ccnc(N2CCSCC2)n1`, the cytotoxicity at 10 µM was determined as 3.47%.

`CCOc1ccc(CN2CC[C@](C)(O)C(C)(C)C2)cn1`: the cytotoxicity at 10 µM came out at 5.88%.

With `CNC(=O)c1ccnc(N2CCCC(COc3cccc(C)c3)C2)c1` (configuration not stated), the cytotoxicity at 10 µM came to 7.68%.

As for `CC(C)=CCCN1CCN(C)C2(CCC(=O)N(C)CC2)C1` (configuration not stated), the cytotoxicity at 10 µM was -54%.

Take `Nc1nc(O)cc(N2CCC(c3cc(Cc4ccccc4)n[nH]3)CC2)n1`: the cytotoxicity at 10 µM came to 1.85%.

With `Cc1nccc(-c2cccc(-c3ccn(CC4CCNC4)n3)c2)n1` (configuration not stated), the cytotoxicity at 10 µM is 10.7%.

Turning to `COCCC1(C(=O)O)CCCN(C(=O)c2cnc3c(c2)CCCC3)C1` (configuration not stated), the cytotoxicity at 10 µM was -44.5%.

With `O=c1cc(N2CCCC2)cnn1Cc1noc(C2CCCO2)n1` (configuration not stated), the cytotoxicity at 10 µM was -59.8%.

For the compound `COc1ccc(-c2noc(CN3CCN(c4cnccn4)CC3)n2)cc1`, the cytotoxicity at 10 µM was found to be 6.58%.

As to `CN(CCC(C)(C)O)C(=O)C1CCC(=O)N(Cc2ccc(Cl)cc2)C1` (configuration not stated), the cytotoxicity at 10 µM was determined as 7.67%.

For the compound `Cc1ccc(-c2ccnc(N(C)CC3CCCO3)n2)c(C)n1` (configuration not stated), the cytotoxicity at 10 µM is -2.59%.

As for `CC(=O)NCCc1nc(C(C)C)nn1-c1ccncc1C`, the cytotoxicity at 10 µM was 3.26%.

Turning to `Cn1cc(CN2CCCC23CCN(c2nc4ccccc4s2)CC3)cn1`, the cytotoxicity at 10 µM turned out to be 4.86%.

For `O=S(=O)(c1c(Cl)nc2sccn12)N1CCC2(CCNCC2)C1`, the cytotoxicity at 10 µM stood at 6.11%.

With `O=C(O)[C@@H]1CN(Cc2nc3ncccn3n2)C[C@H]1c1cccc(F)c1`, the cytotoxicity at 10 µM was -10.6%.

For `Cc1c(C(C)NC2CCN(C(C)C)CC2)cnn1-c1ccc(F)cc1F` (configuration not stated), the cytotoxicity at 10 µM was -6.58%.

For `CC(C)=CCC1(C(=O)O)CCCN(c2ccnc(C)n2)C1` (configuration not stated), the cytotoxicity at 10 µM was -0.842%.

Turning to `Cc1ccc(-c2cccc(-c3ccn(CCN4CCCC4)n3)c2)nn1`, the cytotoxicity at 10 µM was -8.74%.

On to `Cc1nnc(NC(=O)NCc2ccc(OC3CCCC3)nc2)s1`, for which the cytotoxicity at 10 µM turned out to be 0.141%.

As for `CCc1c(C(=O)N2CCC(CC(N)=O)CC2)cnn1C(C)(C)C`, the cytotoxicity at 10 µM was 2.2%.

For `CC(O)CN1CCN(Cc2coc(-c3ccc(Cl)cc3)n2)CC1` (configuration not stated), the cytotoxicity at 10 µM was -7.42%.

In the case of `Cc1cnc(C(=O)N2CCCC(n3cccn3)C2)cn1` (configuration not stated), the cytotoxicity at 10 µM is -0.29%.

On to `Cc1ccc(-n2nnc(C(=O)NCC(F)(F)F)c2C2CC2)cc1`, for which the cytotoxicity at 10 µM was -6.94%.

Regarding `Cc1cnn(C2CCCN(C(=O)c3ccc(-n4cnnn4)cc3)C2)c1` (configuration not stated), the cytotoxicity at 10 µM is -4.57%.

In the case of `Cc1cccc(CNCc2ccc(NC(=O)NC(C)C)cc2)c1`, the cytotoxicity at 10 µM was -3.03%.

`FC(F)(F)c1ccc(CN2CCN(Cc3cscn3)CC2)cc1`: the cytotoxicity at 10 µM is -4.94%.

Consider `CN(Cc1cscn1)C1CCCN(Cc2noc(C3CC3)n2)C1` (configuration not stated), for which the cytotoxicity at 10 µM was -2.77%.

Consider `Cc1nnc(NC(=O)NCc2ccc(N3CCN(C)CC3)nc2)s1`, for which the cytotoxicity at 10 µM is -7.91%.

Turning to `Cc1cc(C)c(CNC(=O)N(C)Cc2sccc2C)c(=O)[nH]1`, the cytotoxicity at 10 µM was -1.77%.

`CC(O)CN1CCN(Cc2cccc(C(=O)N(C)C)c2)CC1` (configuration not stated): the cytotoxicity at 10 µM was -3.93%.

With `Cc1cc(C)cc(C2(C(=O)NC(C)Cn3ccnc3)CC2)c1` (configuration not stated), the cytotoxicity at 10 µM is -8.26%.

As for `Cc1cnc(NC(=O)c2ccc(-n3ncc(C#N)c3N)cc2)s1`, the cytotoxicity at 10 µM is 5.88%.

`CCOCc1ccc(CNC2=NCCCN2)cc1`: the cytotoxicity at 10 µM is -51.5%.

`COCC1c2c(cnn2CC2CC2)CCN1Cc1cc(C)on1` (configuration not stated): the cytotoxicity at 10 µM turned out to be 5.5%.

For `c1cncc(OC[C@@]23CCC[C@@H]2CN(CC2CCOCC2)C3)c1`, the cytotoxicity at 10 µM worked out at 7.66%.

On to `O=C1NCCN(CC2CC2)C12CCN(Cc1ccccc1)CC2`, for which the cytotoxicity at 10 µM was -78.7%.

As for `Fc1cnc(N2CCn3cc(CNc4ccccn4)nc3C2)nc1`, the cytotoxicity at 10 µM was -0.665%.

Consider `O=C(NC1CC1)[C@@H]1C[C@@H]2CCN(Cc3ccccc3)C[C@@H]2O1`, for which the cytotoxicity at 10 µM was -65.8%.

As to `CC(C)NC1CCc2c(ccc(=O)n2CC2CC2)C1` (configuration not stated), the cytotoxicity at 10 µM was -76.5%.

In the case of `CCc1cnc(N2CCC3(CC2)CN(c2cccnc2)C(=O)CO3)nc1`, the cytotoxicity at 10 µM worked out at 7.18%.

Turning to `COc1ccc(CN2CC[C@H](O)[C@@H]2Cc2cnn(C)c2)cc1`, the cytotoxicity at 10 µM is -81.7%.

In the case of `O=C(O)c1cc2c(nc1-c1ccoc1)CCN(CC1CCOC1)CC2` (configuration not stated), the cytotoxicity at 10 µM is -81.9%.

As for `COCCN1CCOCC12CCN(C(=O)c1ccncc1)CC2`, the cytotoxicity at 10 µM is -71.9%.

Regarding `O=S1(=O)CCN(Cc2cccnc2)[C@H]2CCN(c3ncccn3)CC[C@H]21`, the cytotoxicity at 10 µM was -11.2%.

As to `Cc1nc(C2(O)CCCNCC2)sc1CCOc1ccc(F)cc1` (configuration not stated), the cytotoxicity at 10 µM was -15.8%.

On to `Cn1cc(-c2cnc(N3CCOCC3)nc2)cc1C(=O)NCCC#N`, for which the cytotoxicity at 10 µM is -83.9%.

On to `Cc1ccc(CN2CCC3(CC2)CC(N2CCN(C)CC2)CO3)s1` (configuration not stated), for which the cytotoxicity at 10 µM is -94.6%.

For `CC(=O)Nc1c(C)noc1C=Cc1ccc(S(=O)(=O)NC2CC2)cc1`, the cytotoxicity at 10 µM came to 0.54%.

For the origin of these results see ChEMBL document CHEMBL4513216, “Probing the Open Global Health Chemical Diversity Library for Multistage-Active Starting Points for Next-Generation Antimalarials” (ACS Infect Dis, 2020).
